In series [1] the target is T1, Muscarinic acetylcholine receptor M5 (Homo sapiens) (UniProt P08912).
T1 sequence (whole entry): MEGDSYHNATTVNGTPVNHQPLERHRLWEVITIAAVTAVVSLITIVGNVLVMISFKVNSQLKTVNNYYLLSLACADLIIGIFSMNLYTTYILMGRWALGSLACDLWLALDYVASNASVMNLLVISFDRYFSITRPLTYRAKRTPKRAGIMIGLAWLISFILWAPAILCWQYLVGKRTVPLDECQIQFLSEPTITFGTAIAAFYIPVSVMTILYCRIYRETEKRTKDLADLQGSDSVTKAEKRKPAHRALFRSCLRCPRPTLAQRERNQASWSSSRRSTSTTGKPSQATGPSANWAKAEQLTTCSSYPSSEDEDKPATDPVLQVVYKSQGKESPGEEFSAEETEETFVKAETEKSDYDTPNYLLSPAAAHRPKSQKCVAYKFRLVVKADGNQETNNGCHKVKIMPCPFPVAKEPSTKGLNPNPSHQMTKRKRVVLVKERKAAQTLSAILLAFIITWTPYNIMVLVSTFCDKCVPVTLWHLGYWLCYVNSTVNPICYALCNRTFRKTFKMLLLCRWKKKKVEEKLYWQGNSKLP
Nature of the series: Maximal level of stimulation as a percentage above basal levels. Format: functional.

Series [2] can be described thus: Maximum release of beta-hexosaminidase was determined as a measure of degranulation. Type of series: functional. More on the design: reference not given here. In short, it runs like this:
(§1)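 RBL-2H3 mast cell subclone stably transfected with human M4 receptor (>1 × 10^5 receptors/cell). Agonist action read as degranulation, i.e. hexosaminidase released into the supernatant, following earlier M1 methods. Dose-response data fit to a one-site stimulation model for Smax and EC50.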

A short description of series [3]: Solubility in deionized water. Type of series: physicochemical. The settings on record: read-out: S.
The target of series [4] is T2, Muscarinic acetylcholine receptor M4 (Homo sapiens, UniProt P08173).
T2 sequence (P08173 whole entry): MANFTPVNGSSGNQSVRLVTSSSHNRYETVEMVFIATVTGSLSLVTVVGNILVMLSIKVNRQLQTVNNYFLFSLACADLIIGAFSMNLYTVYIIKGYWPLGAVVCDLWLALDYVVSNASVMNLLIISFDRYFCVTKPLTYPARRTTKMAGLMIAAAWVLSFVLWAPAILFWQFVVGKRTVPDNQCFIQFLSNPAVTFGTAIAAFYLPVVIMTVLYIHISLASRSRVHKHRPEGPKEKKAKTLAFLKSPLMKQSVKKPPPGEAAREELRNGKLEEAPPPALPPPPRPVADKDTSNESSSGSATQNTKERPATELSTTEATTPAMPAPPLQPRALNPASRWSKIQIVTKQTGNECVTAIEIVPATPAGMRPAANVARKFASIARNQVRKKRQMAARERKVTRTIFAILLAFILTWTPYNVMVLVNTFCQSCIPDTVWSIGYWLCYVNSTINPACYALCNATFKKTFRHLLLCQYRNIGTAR
Nature of the series: Agonist activity against M4 muscarinic receptor expressed in RBL-2H3 Mast cells. Type of series: functional, cell-based. Summed up: as §1

The target in series [5] is T3, Muscarinic acetylcholine receptor M1 (Homo sapiens, UniProt P11229).
T3 sequence (P11229 whole entry): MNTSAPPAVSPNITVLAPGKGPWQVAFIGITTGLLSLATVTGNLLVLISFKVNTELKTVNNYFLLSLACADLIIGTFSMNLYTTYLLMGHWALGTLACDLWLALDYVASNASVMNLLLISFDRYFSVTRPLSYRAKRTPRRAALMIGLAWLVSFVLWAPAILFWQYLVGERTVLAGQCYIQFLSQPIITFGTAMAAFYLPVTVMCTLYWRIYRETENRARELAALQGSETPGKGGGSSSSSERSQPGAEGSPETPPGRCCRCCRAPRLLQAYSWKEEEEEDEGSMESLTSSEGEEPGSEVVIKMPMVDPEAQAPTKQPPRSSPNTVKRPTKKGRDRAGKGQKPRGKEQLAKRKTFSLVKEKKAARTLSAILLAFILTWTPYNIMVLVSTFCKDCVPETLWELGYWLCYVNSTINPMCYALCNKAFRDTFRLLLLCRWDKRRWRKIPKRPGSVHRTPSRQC
The experiment in a line: (§2) Binding affinity towards M1 muscarinic receptor expressed in A9 L cells by displacing [3H](R)-QNB radioligand.

Series [6] can be described thus: Solubility in Kreb-Heinsleit buffer. Format: physicochemical.
Series [7] concerns the target T4, Muscarinic acetylcholine receptor M1 (Homo sapiens) (UniProt P11229).
T4 sequence (whole entry): T3 sequence (P11229 whole entry)
As to conditions: at 100 µM.

Series [8] has as its target T3, Muscarinic acetylcholine receptor M1. The description is as §2. Type of series: cell-based, L929. Summed up: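 Competition binding on A9 L cell membrane homogenates (human M1) with 0.1 nM [3H]-(R)-QNB and 14 test-ligand concentrations, 0.01 nM to 3 mM. Buffer 25 mM sodium phosphate pH 7.4 with 5 mM MgCl2, 2 h at room temperature.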
In series [9] the target is T4, Muscarinic acetylcholine receptor M1 (Homo sapiens). Nature of the series: Agonist activity at M1 receptor coupled to phosphoinositide metabolism at 100 uM expressed as percent stimulation above basal levels relative to carbachol response. Type of series: functional. Summed up: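 Stably transfected A9 L cells (and/or NIH 3T3) expressing human M1 receptor; agonist-stimulated accumulation of [3H]-inositol phosphates measured at 100 µM test ligand. […] Mean (SEM) of two to five assays per compound.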

Series [10] deals with T3, Muscarinic acetylcholine receptor M1. Nature of the series: Agonistic activity against M1 muscarinic receptor expressed in A9 L cells. Format: functional, cell-based, A9L.
The target is the same in series [11]. The experiment in a line: Agonistic activity against M1 muscarinic receptor expressed in NIH 3T3 cells. Format: functional, cell-based, NIH3T3.
The target of series [12] is T2, Muscarinic acetylcholine receptor M4. Nature of the series: Agonist activity against human M4 muscarinic receptor expressed in RBL-2H3 Mast cells. Format: functional, cell-based. In short, it runs like this:
as §1

In brackets after ≈: the same amount, converted by molar mass.

Take `C[N+](C)(C)CCOC(N)=O`: the Smax in [1] was found to be 110%. Further, the Max release in series [2] is 87%.
Usually EC50 stands for the concentration that produces a half-maximal response. One may read the Ki as a dissociation constant, usually derived from enzyme kinetics or from competition with a known ligand. For `CN1CCC=C(c2nsnc2OCCCCCCCCCCCCOc2nsnc2C2=CCCN(C)C2)C1`, the solubility in series [3] came out at 20 mg/mL (≈ 35.7 mM); in series [6], 0.0017 mg/mL (≈ 0.00303 mM). The compound further registered a concentration for a half-maximal effect (EC50) in [4] of 1.4 nM. Further, in [5], the Ki is 1.6 nM. Further, the Max release in [2] came to 57%. The PI metabolism in series [7] came out at 84%.
As for `CN1CCC=C(c2nsnc2OCCOCCOc2nsnc2C2=CCCN(C)C2)C1`, the Ki in series [8] is 4.9 nM. The same compound showed a Stimulation in [9] of less than 10%.
Turning to `CN1CCC=C(c2nsnc2SCCCSc2nsnc2C2=CCCN(C)C2)C1`, in series [5], the Ki stood at 1.2 nM. The EC50 in [10] came to 350 nM.
In the case of `CC(=O)OCC[N+](C)(C)C`, in series [1], the Smax was determined as 99%.
Take `CN1CCC=C(c2nsnc2OCCOCCOCCOCCOCCOc2nsnc2C2=CCCN(C)C2)C1`: the affinity in [5] corresponds to a Ki of 1.5 nM. Moreover, the PI metabolism in series [7] is less than 10%.
In series [5], `CN1CCC=C(c2nsnc2SCCCCCCCCSc2nsnc2C2=CCCN(C)C2)C1` yielded a Ki of 5 nM. This compound registered an EC50 in series [10] of 920 nM.
In the same order, the values of `CN1CCC=C(c2nsnc2SCCCCSc2nsnc2C2=CCCN(C)C2)C1` are 0.93 nM and 570 nM.
On to `CN1CCC=C(c2nsnc2OCCOCCOCCOCCOCCOCCOc2nsnc2C2=CCCN(C)C2)C1`, for which the affinity in [5], expressed as Ki, was 1.9 nM. Besides, the PI metabolism in [7] was less than 10%.
`CN1CCC=C(c2nsnc2SCCCCCSc2nsnc2C2=CCCN(C)C2)C1`: in [5], the Ki is 14 nM. The same compound displayed an EC50 in [10] of 79 nM.
For the compound `CCCCCCOc1nsnc1C1=CCCN(C)C1`, the PI metabolism in series [7] stood at 47%.
`CN1CCC=C(c2nsnc2OCCOCCOCCOCCOc2nsnc2C2=CCCN(C)C2)C1`: the solubility in [3] is more than 1000 mg/mL; in series [6], 0.02 mg/mL (≈ 0.0362 mM). For the same compound, the values for the EC50 in series [4] and in series [11] were 5.2 nM and 290 nM, respectively. Besides, in series [1], the Smax was -3.7%. In [2], this compound had a Max release of 43%. Moreover, in [7], the PI metabolism is 56%.
On to `CN1CCC=C(c2nsnc2SCCCCCCCCCCCSc2nsnc2C2=CCCN(C)C2)C1`, for which the EC50 stood at 4.7 nM in series [4] and 1500 nM in series [10]. The same compound showed a Ki in [5] of 0.57 nM. This compound gave a Max release in [2] of 29%.
Turning to `CN1CCC=C(c2nsnc2SCCCCCCCCCCSc2nsnc2C2=CCCN(C)C2)C1`, the results for the EC50 in series [4] and in series [10] were 0.6 nM and 2100 nM, respectively. This compound returned a Ki in series [5] of 0.32 nM. Moreover, the Max release in series [2] was 61%.
In the case of `CN1CCC=C(c2nsnc2OCCCCCCOc2nsnc2C2=CCCN(C)C2)C1`, the EC50 in series [4] is more than 100000 nM. This compound also showed a Max release in series [2] of 3%. In [7], the PI metabolism turned out to be 18%.
In [5], `CN1CCC=C(c2nsnc2SCCCCCCCCCSc2nsnc2C2=CCCN(C)C2)C1` displayed a Ki of 17 nM. Also, the EC50 in series [10] was 120 nM.
In the same order, the values of `CN1CCC=C(c2nsnc2SCCSc2nsnc2C2=CCCN(C)C2)C1` are 20 nM and 440 nM.
Take `CN1CCC=C(c2nsnc2SCCCCCCCCCCCCSc2nsnc2C2=CCCN(C)C2)C1`: the EC50 was 1 nM in series [4] and 13000 nM in [10]. In series [5], this compound came in with a Ki of 0.69 nM. The Max release in series [2] worked out at 54%.
With `CN1CCC=C(c2nsnc2OCCCCCCCCCCOc2nsnc2C2=CCCN(C)C2)C1`, the solubility in [3] stood at 25 mg/mL (≈ 46.9 mM); in series [6] it was 0.004 mg/mL (≈ 0.00751 mM). For the same compound, the EC50 in series [4] amounted to 1100 nM. The compound also registered a Max release in series [2] of 24%. Besides, in series [7], the PI metabolism was 76%.
In the case of `CN1CCC=C(c2nsnc2OCCCCCCCCOc2nsnc2C2=CCCN(C)C2)C1`, the EC50 in series [4] was more than 100000 nM. The Max release in series [2] was 1%. In addition, the PI metabolism in series [7] was found to be 8.2%.
In series [4], `CN1CCC=C(c2nsnc2OCCCCCCCCCOc2nsnc2C2=CCCN(C)C2)C1` returned an EC50 of 20000 nM. In addition, the Ki in series [5] was 0.84 nM. In series [2], this compound gave a Max release of 61%. Moreover, the PI metabolism in series [7] is 27%.
As for `CN1CCC=C(c2nsnc2OCCCCCOc2nsnc2C2=CCCN(C)C2)C1`, the PI metabolism in series [7] is -1%.
The same measure, in the same setting: the value for `CN1CCC=C(c2nsnc2OCCOCCOCCOc2nsnc2C2=CCCN(C)C2)C1` was less than 10%.
Consider `CN1CCC=C(c2nsnc2SCCCCCCCSc2nsnc2C2=CCCN(C)C2)C1`, for which affinity in series [5] was put at a Ki of 7.6 nM. Further, the 50% effective concentration (EC50) in series [10] was 180 nM.
The like results for `CN1CCC=C(c2nsnc2SCCCCCCSc2nsnc2C2=CCCN(C)C2)C1` were, in that order, 0.87 nM and 590 nM.
Consider `CN1CCC=C(c2nsnc2OCCCCCCCOc2nsnc2C2=CCCN(C)C2)C1`, for which, in series [4], the EC50 is more than 100000 nM. Also, the Max release in [2] came to 4%. Moreover, in [7], the PI metabolism is -3%.
Take `CN1CCC=C(c2nsnc2OCCCCOc2nsnc2C2=CCCN(C)C2)C1`: the PI metabolism in series [7] amounted to 21%.
Turning to `CN1CCC=C(c2nsnc2OCCOc2nsnc2C2=CCCN(C)C2)C1`, a half-maximal effect in series [12] (EC50) was put at 3900 nM. The Max release in [2] was 39%. In [9], the Stimulation was 50%.
Consider `CN1CCC=C(c2nsnc2OCCCOc2nsnc2C2=CCCN(C)C2)C1`, for which the PI metabolism in [7] worked out at 21%.

These data come from ChEMBL document CHEMBL1134318, “Design, synthesis, and biological characterization of bivalent 1-methyl-1,2,5,6-tetrahydropyridyl-1,2,5-thiadiazole derivatives as selective muscarinic agonists” (J Med Chem, 2001).
